The source of these data is paper PMC7359852 (ACS Infectious Diseases, 2020).

Like-named read-outs stand apart in the source and are kept apart here.

The test system of test [1] is adult S. mansoni. The test can be described thus: Viability of adult S. mansoni worms in vitro, microscopic viability score. It is filed as cell-based, Schistosoma mansoni. As to conditions: for IC50: Table 1, adult worms after 72 h; for adult (%) 0.1 μM: Table 1, 0.1 μM; for adult (%) 0.1 μM / adult (%) 1 μM: effect on adult worms after 72 h; for adult (%) 1 μM: Table 1, 1 μM. The procedure, abridged:
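Adult worms were picked from the hepatic portal and mesenteric veins of mice infected 49 days earlier with 100 cercariae. They were washed in PBS pH 7.4 and held in RPMI 1640 with 5% heat-inactivated FCS and antibiotics at 37 °C, 5% CO2. Worms were exposed to test compound for 72 h, with medium plus 1% DMSO as control. Motility, viability and morphology were scored daily by microscopy at 80×. IC50 used a 3-fold dilution series starting at 1 μM and was computed from the scores.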

Test [2] deals with S. mansoni. The test can be described thus: In vivo study in mice harboring a chronic S. mansoni infection. The settings on record: single oral dose 10 mg/kg. The procedure, abridged: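 Female NMRI mice (3 weeks old, ca. 20–22 g) were infected subcutaneously with about 100 S. mansoni cercariae. At day 49 post-infection (adult infection), groups of four received a single oral 10 mg/kg dose of test compound; untreated mice served as controls. Mice were euthanised with CO2 21 days after treatment. Worms were picked, sexed and counted, and worm burden reduction was calculated.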

The test system of test [3] is S. mansoni NTS. The settings on record: read-out: IC50 against NTS; cited from earlier work.
Test [4] has as its system adult S. mansoni. The settings on record: read-out: IC50 against adult S. mansoni; cited from earlier work.
Test [5] concerns S. mansoni. The settings on record: cited from earlier work.
Test [6] has as its system S. mansoni. The settings on record: cited from earlier work. This is another data set of the same source.

By IC50 is commonly meant the concentration that inhibits the measured activity by half. In test [1] (Schistosoma mansoni, 72 h), `C[C@@H]1C[C@H](O)[C@]2(O)O[C@@H]3C[C@@]4(C=O)[C@@H](CC[C@@H]5[C@@H]4CC[C@]4(C)[C@@H](C6=CC(=O)OC6)CC[C@]54O)C[C@H]3O[C@@H]2O1` [5a, Calotropin] yielded an IC50 of 371 nM. For the same molecule, in test [1], the “adult (%) 0.1 μM” value was 22.9% and the “adult (%) 1 μM” value worked out at 97%.

Consider `C[C@@H]1C[C@@]2(NCCS2)[C@]2(O)O[C@@H]3C[C@@]4(C=O)[C@@H](CC[C@@H]5[C@@H]4CC[C@]4(C)[C@@H](C6=CC(=O)OC6)CC[C@]54O)C[C@H]3O[C@@H]2O1` [5aa, Voruscharin], for which, in test [1], the “adult (%) 0.1 μM” value is 31.3%, the “adult (%) 1 μM” value amounted to 98% and the IC50 was found to be 137 nM.

For `C[C@@H]1C[C@H](O)[C@]2(O)O[C@@H]3C[C@@]4(C)[C@@H](CC[C@@H]5[C@@H]4CC[C@]4(C)[C@@H](C6=CC(=O)OC6)CC[C@]54O)C[C@H]3O[C@@H]2O1` [5f, Gomphoside], in test [1], the “adult (%) 0.1 μM” value is 24.4%, the “adult (%) 1 μM” value came out at 94% and half-maximal inhibition (IC50) required 196 nM.

In the case of `C[C@@H]1C[C@@]2(N=CCS2)[C@]2(O)O[C@@H]3C[C@@]4(C=O)[C@@H](CC[C@@H]5[C@@H]4CC[C@]4(C)[C@@H](C6=CC(=O)OC6)CC[C@]54O)C[C@H]3O[C@@H]2O1` [5z, Uscharin], in test [2], the “mean number of worms, MV” value is recorded as 27.7 ± 6.5; the “mean number of worms, females” value is reported as 13.0 ± 4.6; the “mean number of worms, liver, alive” value was 0.7 ± 1.1; the “mean number of worms, liver, dead” value is listed as 0 ± 0. In test [2], the “mean number of worms, males” value turned out to be 15.3 ± 3.2 and the “mean number of worms, total” value is 28.3 ± 7.5. For the same molecule, the “total WBR (worm burden reduction)” value in test [2] (chronic infection) turned out to be 0%. This molecule also returned an IC50 in test [1] (Schistosoma mansoni, 72 h) of 76 nM. In test [1], the “adult (%) 0.1 μM” value came out at 51% and the “adult (%) 1 μM” value amounted to 100%.

With `O=C(C1CCCCC1)N1CC(=O)N2CCc3ccccc3C2C1` (centres unmarked) [praziquantel], the IC50 in test [3] is 2200 nM; in test [4], 100 nM.

For `CC(=O)S[C@@H]1CC2=CC(=O)CC[C@]2(C)[C@H]2CC[C@@]3(C)[C@@H](CC[C@@]34CCC(=O)O4)[C@H]12` [spironolactone], in test [5], the “in vitro activity against S. mansoni” value was 7.2 µM. In addition, in test [6], the in vivo activity entry is listed as “moderate”.
